Results published in ChEMBL document CHEMBL1121772, “Synthesis and beta-lactamase inhibitory properties of 2 beta-(chloromethyl)-2 alpha-methylpenam-3 alpha-carboxylic acid 1,1-dioxide” (1981).
≈ marks a conversion by molar mass, not a printed value.

Legend:
Type in all cases: functional
[1] = target: Beta lactamase TEM-1 (Klebsiella pneumoniae) (UniProt Q7B899); experiment: Beta-lactamase inhibitory activity from Klebsiella pneumoniae A20634(TEM) and minimum protective concentration was reported
Sequence of Beta lactamase TEM-1 (Klebsiella pneumoniae) (Q7B899 as listed by the source): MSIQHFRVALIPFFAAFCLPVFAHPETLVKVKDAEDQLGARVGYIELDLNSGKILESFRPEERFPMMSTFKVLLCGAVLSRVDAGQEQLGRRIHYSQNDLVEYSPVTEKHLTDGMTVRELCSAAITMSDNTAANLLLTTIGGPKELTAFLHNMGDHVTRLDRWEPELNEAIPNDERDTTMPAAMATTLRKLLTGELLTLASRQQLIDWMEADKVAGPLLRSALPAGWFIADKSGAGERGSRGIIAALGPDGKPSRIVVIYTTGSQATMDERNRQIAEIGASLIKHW

[2] = target: Beta-lactamase (Staphylococcus aureus) (UniProt P00807); experiment: Beta-lactamase inhibitory activity from Staphylococcus aureus A9606 and minimum protective concentration was reported
Sequence of Beta-lactamase (Staphylococcus aureus) (P00807 whole entry): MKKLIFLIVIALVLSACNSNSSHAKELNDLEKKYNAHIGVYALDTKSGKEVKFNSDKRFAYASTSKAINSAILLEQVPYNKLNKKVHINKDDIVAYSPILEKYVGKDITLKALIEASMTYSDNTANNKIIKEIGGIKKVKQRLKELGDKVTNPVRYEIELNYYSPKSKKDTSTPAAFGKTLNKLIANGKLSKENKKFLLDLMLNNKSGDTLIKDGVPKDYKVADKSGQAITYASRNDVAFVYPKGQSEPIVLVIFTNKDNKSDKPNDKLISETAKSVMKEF

[3] = tested on: Staphylococcus aureus; experiment: Minimum inhibitory activity against Staphylococcus aureus A15091
Outline: (§1)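 MICs by agar dilution: organisms were inoculated onto drug-containing agar plates with a multipoint replicating device.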

[4] = organism: Mus musculus; experiment: Beta-lactamase inhibitory activity against Staphylococcus aureus A9606 using oral mouse protection test in mice; details: for ED50: Mus musculus, po, read-out: PD50
Outline: (§2)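 Challenge organisms suspended in mucin (2 or 4%) and injected ip into 18-24 g Swiss-Webster (ICR strain) mice. Oral treatment given at 0 and 2 h postchallenge. Observation ran 5 days, and PD50 was calculated by the Spearman-Karber method.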

[5] = tested on: Escherichia coli; experiment: Minimum inhibitory activity against Escherichia coli A9675; outline: as §1
[6] = tested on: Escherichia coli; experiment: Minimum inhibitory activity against Escherichia coli A21223; outline: as §1
[7] = tested on: Staphylococcus aureus; experiment: Minimum inhibitory activity against Staphylococcus aureus A20309; outline: as §1
[8] = organism: Mus musculus; experiment: Beta-lactamase inhibitory activity against Escherichia coli A21223 using oral mouse protection test in mice; details: read-out: PD50; outline: as §2
[9] = organism: Mus musculus; experiment: Beta-lactamase inhibitory activity against Staphylococcus aureus A20379 using oral mouse protection test in mice; details: read-out: PD50; outline: as §2
[10] = organism: Mus musculus; experiment: Beta-lactamase inhibitory activity against Staphylococcus aureus A15091 using oral mouse protection test in mice; details: read-out: PD50; outline: as §2
[11] = tested on: Staphylococcus aureus; experiment: Minimum inhibitory activity against Staphylococcus aureus A9606; outline: as §1
[12] = target: Metallo-beta-lactamase type 2 (Bacteroides fragilis) (UniProt P25910); experiment: Beta-lactamase inhibitory activity from […] A-22,695 and minimum protective concentration was reported
Sequence of Metallo-beta-lactamase type 2 (Bacteroides fragilis) (P25910 whole entry): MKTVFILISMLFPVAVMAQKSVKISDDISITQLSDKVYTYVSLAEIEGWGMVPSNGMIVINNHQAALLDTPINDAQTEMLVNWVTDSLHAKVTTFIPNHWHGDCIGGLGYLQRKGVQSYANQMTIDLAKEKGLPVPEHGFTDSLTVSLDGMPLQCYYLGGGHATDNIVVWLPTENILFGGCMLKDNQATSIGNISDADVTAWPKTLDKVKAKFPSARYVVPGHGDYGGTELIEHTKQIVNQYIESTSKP

Compound | MPC [1] [µg/mL] | MPC [2] [µg/mL] | MIC [3] [µg/mL] | ED50 [4] [mg/kg] | MIC [5] [µg/mL] | MIC [6] [µg/mL] | MIC [7] [µg/mL] | ED50 [8] [mg/kg] | ED50 [9] [mg/kg] | ED50 [10] [mg/kg] | MIC [11] [µg/mL] | PD50 [4] [mg/kg] | MPC [12] [µg/mL]
CC1(C)C(C(=O)O)N2C(=O)C(Cl)C2S1(=O)=O (stereo not drawn) | 25 | > 100 | – | – | – | – | – | – | – | – | – | – | –
CC1(C)S[C@@H]2[C@H](NC(=O)[C@H](N)c3ccc(O)cc3)C(=O)N2[C@H]1C(=O)O [AMOXICILLIN] | – | – | > 125 | > 800 | 63 (≈ 172 µM) | 125 (≈ 342 µM) | 125 (≈ 342 µM) | > 200 | > 200 | > 800 | > 125 | – | –
CC1(C)S[C@@H]2[C@H](NC(=O)[C@H](N)c3ccc(O)cc3)C(=O)N2[C@H]1C(=O)O.O=C(O)[C@H]1/C(=C/CO)O[C@@H]2CC(=O)N21 | – | – | 2 | – | 2 | 8 | 2 | – | – | – | 2 | – | –
CC1(C)[C@H](C(=O)O)N2C(=O)C[C@H]2S1(=O)=O [SULBACTAM] | 1.6 | 12.5 | > 125 | – | 125 (≈ 536 µM) | > 125 | > 125 | > 200 | > 200 | > 200 | > 125 | > 200 | 12.5
C[C@]1(CCl)[C@H](C(=O)[O-])N2C(=O)C[C@H]2S1(=O)=O.[K+] [BL-P2013] | 3.1 | 3.1 | 125 | > 200 | > 125 | > 125 | 125 | > 200 | > 200 | > 200 | 125 | – | 12.5
CC1(C)S[C@@H]2[C@H](NC(=O)[C@H](N)c3ccc(O)cc3)C(=O)N2[C@H]1C(=O)O.C[C@]1(CCl)[C@H](C(=O)[O-])N2C(=O)C[C@H]2S1(=O)=O.[K+] [AMOXACILLIN +BL-P2013] | – | – | 1 | 24 | 2 | 2 | 2 | 16 | 34 | 72 | 1 | – | –
O=C(O)[C@H]1/C(=C/CO)O[C@@H]2CC(=O)N21 [CLAVULANIC ACID] | 0.1 | 0.4 | 32 (≈ 161 µM) | – | 32 (≈ 161 µM) | 32 (≈ 161 µM) | 32 (≈ 161 µM) | – | – | – | 32 (≈ 161 µM) | – | 6.3
CC1(C)S[C@@H]2[C@H](NC(=O)[C@H](N)c3ccc(O)cc3)C(=O)N2[C@H]1C(=O)O.CC1(C)[C@H](C(=O)O)N2C(=O)C[C@H]2S1(=O)=O | – | – | 2 | 15 | 4 | 4 | 4 | 46 | 21 | 160 | 2 | – | –
COc1cccc(OC)c1C(=O)N[C@@H]1C(=O)N2[C@@H](C(=O)O)C(C)(C)S(=O)(=O)[C@H]12 | 125 | > 100 | – | – | – | – | – | – | – | – | – | – | –
